We go through nine molecules from article PMC12951621 (Toxicology, 2025).

Structures are written as SMILES.

The test system of series [1] is hTERT-RPTEC. In words: Uptake / intracellular accumulation and P ratio, hTERT-RPTEC in 96-well plates. Format: in vitro ADME, human. Particulars: 24 h, cell lysates and media. In outline:
(§1)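 Cells seeded uncoated at 32,000 per well in 96-well plates, grown 6 days at 37°C, 5% CO2, medium changed every 48 h. Exposed to test compound in 150 μL medium (PFAS 5 μM final). Medium sampled at 4 and 24 h; cells PBS-rinsed and M-PER lysed at 24 h. Acetonitrile precipitation with internal standards, then LC-MS/MS. Two-compartment model, P ratio = medium/cell concentration; n ≥ 3.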

In series [2] the test system is hTERT-RPTEC-OAT1. Format: in vitro ADME, human. To be noted: 96-well plates; for Accumulation in cells versus medium: 24 h, cell lysates and media, OAT1-overexpressing cells. The gist of the method: as §1
In series [3] the test system is hTERT-RPTEC-OAT1. Briefly: Directional transport, recovery and P ratio, hTERT-RPTEC-OAT1 Transwells. It is filed as in vitro ADME, human. Particulars: for Recovery pattern, apical (A→B) versus basolateral (B→A) treatment: 24 h, donor and recipient media and cell lysates. The gist of the method: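 hTERT-RPTEC-OAT1 cells seeded on fibronectin-coated (100 μg/mL, 1 h, 37°C) Transwells at 22,050 cells/insert. Cultured 2 days at 37°C, 5% CO2; inserts under 65 Ω×cm2 TEER excluded. Test compound (PFAS 5 μM final) added apically (A→B) or basolaterally (B→A), fresh medium opposite. Both chambers sampled at 4 and 24 h; cells lysed (M-PER, 10 min, RT) at 24 h. LC-MS/MS after acetonitrile precipitation with internal standards. Three-compartment Bayesian MCMC fit gave P1–P4; P ratio = P2P4/P1P3; n ≥ 4.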

Details of series [4]: species or system human. Particulars: index chemical half-life 3.14 years divided by relative renal clearance.
Series [5] deals with hTERT-RPTEC-OAT1. Briefly: TEER barrier integrity, hTERT-RPTEC-OAT1 Transwells. Format: cell-based, human. To be noted: 24 hrs post-treatment. In outline:
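Resistance read with an epithelial voltohmmeter and Ag/AgCl probes after treatment. Blank-membrane resistance subtracted, then multiplied by 0.143 cm2 growth area; reported as Ω×cm2. Pre-treatment cultures under 65 Ω×cm2 excluded; n ≥ 4.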

The subject of series [6] is hTERT-RPTEC-OAT1. In words: LDH release. It is filed as cell-based, human. To be noted: 24 hrs exposure, relative to vehicle controls, 96-well plates. In outline: (§2)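 LDH activity measured with a biochemical kit in medium sampled after 24 h exposure to test compound. Expressed as % of vehicle-treated cultures. Compared by one-way ANOVA with Dunnett's post hoc test (p < 0.05). Replicates: n ≥ 3 in 96-well plates, n ≥ 4 in Transwells.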

Series [7] relates to hTERT-RPTEC. In words: LDH release. It is filed as cell-based, human. Particulars: 24 hrs exposure, relative to vehicle controls, 96-well plates. In outline:
as §2
For orientation: LDH leaks from cells whose membrane has failed.

Series [8] relates to hTERT-RPTEC-OAT1. Briefly: LDH release. Format: cell-based, human. To be noted: 24 hrs exposure, relative to vehicle controls, Transwells. The gist of the method:
as §2

Series [9] relates to hTERT-RPTEC-OAT1. Also noted: species or system human. To be noted: 96-well plates, two-compartment model. In outline: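 96-well P ratio (medium/cell concentration, two-compartment model, assuming P1 = P2) entered a physiologically based kidney model. CLrenal,free was calculated from renal arterial blood flow (QK), proximal tubule flow (QPT) and P ratio, and predictions were set against literature human in vivo values.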

Setting [10] is: applied from the basolateral side (B→A).

Consider `O=S(=O)(O)CCC(F)(F)C(F)(F)C(F)(F)C(F)(F)C(F)(F)C(F)(F)C(F)(F)C(F)(F)F` [8:2 FTS, 8:2 Fluorotelomer sulfonic acid], for which the “Accumulation in cells versus medium” value in the series with hTERT-RPTEC [1] and in the series with hTERT-RPTEC-OAT1 [2] was “tended to accumulate more in cells” throughout. Also, the “Recovery pattern, apical (A→B) versus basolateral (B→A) treatment” value with hTERT-RPTEC-OAT1 [3] is on record as “divergent recovery patterns depending on dosing orientation”.

Regarding `O=S(=O)(O)C(F)(F)C(F)(F)C(F)(F)C(F)(F)F` [PFBS, Perfluorobutanesulfonic acid], the Predicted human half-life entry in series [4] is on record as “Days/Months”.

In the case of `O=C(O)C(F)(F)C(F)(F)C(F)(F)C(F)(F)C(F)(F)C(F)(F)C(F)(F)C(F)(F)C(F)(F)F` [PFDA, Perfluorodecanoic acid], the “Accumulation in cells versus medium” value in the series with hTERT-RPTEC [1] and in the series on hTERT-RPTEC-OAT1 [2] was “tended to accumulate more in cells” each time. For the same molecule, in the series with hTERT-RPTEC-OAT1 [5] (setting [10]), the TEER result is on record as “small but significant decrease in TEER”. Moreover, in the series with hTERT-RPTEC-OAT1 [3], the “Recovery pattern, apical (A→B) versus basolateral (B→A) treatment” value is given as “divergent recovery patterns depending on dosing orientation”.

For the molecule `O=C(O)C(F)(F)C(F)(F)C(F)(F)C(F)(F)C(F)(F)F` [PFHxA, Perfluorohexanoic acid], in [4], the Predicted human half-life entry was “Days/Months”.

For the molecule `O=C(O)C(F)(F)C(F)(F)C(F)(F)C(F)(F)C(F)(F)C(F)(F)C(F)(F)F` [PFOA, Perfluorooctanoic acid], in the series on hTERT-RPTEC-OAT1 [6], the LDH release entry is “small but significant increase in LDH release”.

Consider `O=S(=O)(O)C(F)(F)C(F)(F)C(F)(F)C(F)(F)C(F)(F)C(F)(F)C(F)(F)C(F)(F)F` [PFOS, Perfluorooctanesulfonic acid], for which the “Recovery pattern, apical (A→B) versus basolateral (B→A) treatment” value in the series with hTERT-RPTEC-OAT1 [3] is “divergent recovery patterns depending on dosing orientation”.

In the case of `O=C(O)C(F)(F)C(F)(F)C(F)(F)C(F)(F)C(F)(F)C(F)(F)C(F)(F)C(F)(F)C(F)(F)C(F)(F)F` [PFUnDA, Perfluoroundecanoic acid], the “Accumulation in cells versus medium” value in the series with hTERT-RPTEC [1] and in the series on hTERT-RPTEC-OAT1 [2] was “tended to accumulate more in cells” each time. The TEER entry in the series with hTERT-RPTEC-OAT1 [5] (setting [10]) is recorded as “small but significant decrease in TEER”. Further, the “Recovery pattern, apical (A→B) versus basolateral (B→A) treatment” value with hTERT-RPTEC-OAT1 [3] was “divergent recovery patterns depending on dosing orientation”.

For the molecule `CCCCCCCC[N+](CCCCCCCC)(CCCCCCCC)CCCCCCCC.[Br-]` [TAB, tetraoctyl ammonium bromide, reference compound], the LDH release result in the series with hTERT-RPTEC [7], with hTERT-RPTEC-OAT1 [8] and in the series with hTERT-RPTEC-OAT1 [6] was “significant LDH release” throughout. Also, the TEER entry in the series with hTERT-RPTEC-OAT1 [5] was “pronounced reduction in TEER”.

With `C[C@H](Cn1cnc2c(N)ncnc21)OCP(=O)(O)O` [Tenofovir, Tenofovir (TFV), reference compound], in the series on hTERT-RPTEC-OAT1 [2], the “P ratio, OAT1-overexpressing cells versus parental cells” value is given as “roughly 100 fold lower” and the “Accumulation in cells versus medium” value is on record as “enhanced accumulation in the OAT1-overexpressing cells”. For the same molecule, the “Predicted renal clearance, OAT1-overexpressing cells versus parental cells” value with hTERT-RPTEC-OAT1 [9] is “significantly lower”. Moreover, the Intracellular association result with hTERT-RPTEC-OAT1 [3] (ratios of measured concentrations) was “higher intracellular association”.
